Screens deposited in PubChem by several laboratories.
IDE act: IDE (human) activation, cell-based; AID 493087; actives 0.073% (n = 340,000); HEK cells, FAbeta-B cleavage, fluorescence polarization; 0% vehicle, 100% cell-free pure enzyme wells; activation, % at 5.96 µM; P14735;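 active = activation above the mean of all tested compounds plus 3 SD, set per screening campaign, cut at about 17% in these data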
PHOSPHO1 block: PHOSPHO1 (human) inhibition; actives 1.1% (n = 290,000); inhibition, % at 13.3 µM; Q8TCT1; recombinant PHOSPHO1, absorbance phosphatase assay; in the data active = inhibition above about 60%
UBC13 polyUb: inhibitors of human UBC13 polyubiquitin chain formation. actives 0.47% (n = 330,000). inhibition, % at 20 µM. AID 485273. P61088. TR-FRET; in the data active = inhibition above about 45%, passing the limit was not always enough
Target sequence (P61088 whole entry, looked up): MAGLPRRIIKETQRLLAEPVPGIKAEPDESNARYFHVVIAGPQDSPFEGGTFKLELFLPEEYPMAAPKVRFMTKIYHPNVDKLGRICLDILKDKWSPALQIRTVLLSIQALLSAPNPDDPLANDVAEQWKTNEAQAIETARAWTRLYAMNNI
proCasp3 act: activates human procaspase-3; P42574; activation, % at 8.5 µM; recombinant procaspase-3 D3A, Ac-DEVD-pNA absorbance 405 nm; actives 0.11% (n = 330,000); AID 463141;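 active = activation above the mean of all tested compounds plus 3 SD, cut at about 21% in these data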;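 note: 0% = DMSO alone and 100% = DMSO wells spiked with extra 5 µM PC-3 D3A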
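Evaluation: percent activation relative to control range; Material: Procaspase-3 D3A mutant, all three cleavage aspartates alanine; Compound: single dose, 8.5 µM nominal compound, 0.8% DMSO; Replication: one well per compound; Signal: absorbance at 405 nm, 0 and 120 min; Schedule: 1 h preincubation plus 2 h reaction at 25 °C.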
proCasp7 act: activates human procaspase-7, counter-screen for procaspase-3 activators | activation, % at 8.5 µM | recombinant procaspase-7, Ac-DEVD-pNA absorbance 405 nm; D23A/D198A/D206A triple mutant, cannot self-cleave; scale: DMSO 0, 5 µM enzyme 100 | actives 0.093% (n = 330,000);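 active = percent activation above the screen-wide mean plus 3 SD, cut at about 25% in these data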
Target sequence (P55210 whole entry D23A/D198A/D206A): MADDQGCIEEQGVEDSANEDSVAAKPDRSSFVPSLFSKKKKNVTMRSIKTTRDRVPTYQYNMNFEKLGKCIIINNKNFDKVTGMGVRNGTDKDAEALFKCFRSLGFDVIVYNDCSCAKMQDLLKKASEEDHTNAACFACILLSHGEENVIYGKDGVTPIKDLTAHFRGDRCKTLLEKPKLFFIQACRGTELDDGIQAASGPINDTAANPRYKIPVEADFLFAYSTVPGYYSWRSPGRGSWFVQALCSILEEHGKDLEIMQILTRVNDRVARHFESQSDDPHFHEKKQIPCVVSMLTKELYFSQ
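Test system: Procaspase-7 triple mutant (PC-7 D3A). Also added: Ac-DEVD-pNA substrate, 400 µM as added. Schedule: 1 h enzyme–compound preincubation and 2 h substrate reaction, both 25 °C. Signal: p-Nitroaniline absorbance at 405 nm, read at 0 and 120 min. Control set: low DMSO alone, high DMSO plus 5 µM PC-7.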
IDE inh: inhibitors of human insulin-degrading enzyme in cells; P14735; HEK cells, FAbetaB cleavage, fluorescence polarization; inhibition, % at 5.59 µM; actives 0.41% (n = 320,000); AID 434962;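 active = percent inhibition above the average of all tested compounds plus 3 SD, set per screening campaign, cut at about 16% in these data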;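 note: IDE supplied by intact live HEK cells; FP after avidin binding of uncleaved biotin substrate so inhibition keeps polarization high; 0% = DMSO wells and 100% = 60 µM reference IDE inhibitor Ii1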
Active calls of the source: *; / = not tested or not shown. Sampled rows, rich in hits. Any-hit rate of the full collection: about 1.9%.

SMILES	IDE act	PHOSPHO1 block	UBC13 polyUb	proCasp3 act	proCasp7 act	IDE inh
O=S(=O)(c1ccccc1)c1nc(-c2ccco2)oc1NCc1cccnc1	-2	68*	-8	-4	-12	3
COc1ccc(S(=O)(=O)N2CC(=O)Nc3ccccc32)cc1	2	25	3	-3	-1	-2
NC1=NC[C@@H](Cc2ccc(O)cc2)N1CCc1cccc2ccccc12	0	-13	43	2	6	-5
CCC12CCCN3CCC4(C(=C(C(=O)OC)C1)Nc1ccccc14)C32 (stereo unspecified)	1	99*	/	/	/	/
Cc1ccc(C(=O)COC(=O)c2nc(Cl)ccc2Cl)cc1	3	/	9	-5	-4	6
Cc1ccc(NC(=O)N2CCN(C(=O)C3CCCO3)CC2)cc1 (stereo unspecified)	3	22	1	4	5	1
COC(=O)c1ccccc1NC(=O)c1sc(N)nc1C	-2	-8	0	-16	-1	-4
S=c1[nH]nc(-c2cccnc2)n1/N=C/c1ccccc1	-4	24	-2	-6	-5	7
CCc1ccc(C(=O)COC(=O)C2=NN(c3ccccc3)C(=O)CC2)cc1	-1	/	7	4	6	0
CCOC(=O)C1=C(CSc2nc3c(cc2C#N)CN(C)CC3)OC(N)=C(C#N)C1c1ccc(Cl)cc1 (stereo unspecified)	-2	67*	-25	-25	-33	-1
CSC1=NC2C(N1)N(C)C(=O)N2C (stereo unspecified)	3	78*	1	5	-16	3
COc1ccc(NC(=O)C2CCCN2C(=O)NC2CCCCC2)cc1 (stereo unspecified)	-1	3	6	-9	-6	5
Cc1ccc(S(=O)(=O)N2CCOC2CNC(=O)C(=O)NCC(C)C)cc1 (stereo unspecified)	6	62*	0	-5	11	6
CCOC(=O)CCc1nc2ccccc2[nH]1	4	-9	-3	12	1	-2
COc1ccc(NC(=O)c2cnn(-c3ccccc3)c2C)cc1	-6	13	8	0	-1	6
CCSc1nnc(NC(=O)CN2C(=O)NC3(CCCC3)C2=O)s1	4	/	-1	7	-6	9
Cc1ccc(C)c(-n2c(-c3cccnc3)n[nH]c2=S)c1	4	13	-4	-3	-2	8
CN(C(=O)CSc1nnc(Cc2cccc3ccccc23)n1N)C1CCS(=O)(=O)C1 (stereo unspecified)	-5	88*	-2	-6	-6	8
CCOCc1cnc(C)nc1NCC(=O)c1c(C)[nH]c2ccc(OC)cc12	-5	64*	8	3	-8	-1
O=C1C=C(c2cccc3c2sc2ccccc23)C[C@@H](c2ccc(Cl)cc2)C1	23*	/	-6	10	-10	6
COc1ccc(/C=C/C(=O)NCC(=O)N/N=C(\C)Cc2ccccc2)cc1	6	12	1	-3	9	9
Cc1ccc(NC(=S)NNC(=O)c2cccc([N+](=O)[O-])c2)cc1Cl	3	74*	-14	2	-2	2
Cc1[nH]n(-c2ccccc2)c(=O)c1C=Nc1cccc2cccnc12	-4	-17	-10	3	-11	15
Cn1nccc1C(=O)N1CCCC(N2CCN(Cc3ccc4c(c3)OCO4)CC2)C1 (stereo unspecified)	-5	61*	0	/	/	/
Cc1ccc(S(=O)(=O)OCCC2=CC(=O)CCN2Cc2ccccc2)cc1	21*	/	15	15	2	2
SMILES	IDE act	PHOSPHO1 block	UBC13 polyUb	proCasp3 act	proCasp7 act	IDE inh
CCC1=[N+](C)CCn2c(C)ccc21	-1	69*	-11	-9	13	8
NC1=NC[C@H](Cc2ccc(O)cc2)N1CCCCC1CCCCC1	5	35	73*	8	0	0
CNC(=O)c1ccsc1NC(=O)CS(=O)(=O)c1ccc(Cl)cc1	-2	64*	2	5	0	6
COc1ccc(S(=O)(=O)N2CCOCC2)cc1NC(=O)CN1CCN(C)CC1	7	/	4	10	5	4
C=CCc1cccc2cc(C(=O)Nc3ccc(S(=O)(=O)Nc4nnc(CC)s4)cc3)c(=O)oc12	5	85*	/	-5	4	3
COc1ccc(-c2ccc3c(N)c(C(=O)c4cccc(OC)c4)sc3n2)cc1	-10	89*	-9	-12	-54	13
CC(C)(C)NC(=O)/C(=C\c1ccc(Br)cc1)NC(=O)c1cccs1	3	7	-1	-2	-1	-1
CC1CN(C(=O)C2CCCC2)C(C)CN1C(=O)C1CCCC1 (stereo unspecified)	7	60*	-11	8	5	1
Cc1c(C(=O)NCc2nnc(-c3ccccc3)o2)oc2c(F)cccc12	-8	26	1	/	/	/
CCOCCCNC(=S)Nc1ccc(S(N)(=O)=O)cc1	1	88*	6	-7	-3	1
COc1ccc(S(=O)(=O)N(C(=O)C(C)C)c2ccc3oc(=O)sc3c2)cc1	-31	97*	13	-17	-37	10
COc1ccc(NC(=O)CC23CC4CC(CC(C4)C2)C3)cn1	-1	2	5	0	9	-5
CCc1cccc(Nc2cnn(C34C[C@@H]5C[C@@H](CC(CC(=O)O)(C5)C3)C4)c(=O)c2Cl)c1	-22	-23	-6	2	7	21*
CC1(C)Cc2c(C#N)c(N)sc(=S)c2CS1	-7	101*	-18	-25	-22	4
COc1cccc(-c2csc(N3CCN(C(=O)Nc4ccc(Cl)cc4)CC3)n2)c1	-16	64*	9	-6	-4	-2
COC(=O)C(C)Sc1ccc2nnc(-c3ccc(F)cc3)n2n1 (stereo unspecified)	6	65*	12	8	0	3
C=CCn1c(C)cc(-c2csc(N)n2)c1C	8	98*	5	-8	-3	-2
COc1ccc(C(=O)C2CCCN(Cc3ccc(C#CCCO)cc3)C2)cc1F (stereo unspecified)	5	30	4	1	5	0
Cc1ccc(Nc2nc3ccccc3s2)c(C)c1	8	21	-1	-4	-4	-4
Nc1c(-c2ccccc2)cnn1-c1cccc([N+](=O)[O-])c1	4	65*	-17	-11	-1	12
O=C(c1ccccc1)N1CCN(CC(O)Cn2ccc3ccccc32)CC1 (stereo unspecified)	-8	66*	0	0	4	3
